Sampled rows, rich in hits. Any-hit rate of the full collection: about 3.5%.
RGS4 block = RGS4 inhibitors, primary screen, cell-based, HEK293 M3R inducible RGS4, calcium flux; Regulator of G-protein signaling 4 (Homo sapiens), P49798; Fluo-4 calcium flux; stronger effect = higher value; triggered by carbachol at its EC20; 310,000 tested, 0.45% active; B-score at 10 µM;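 active means B-score, a plate-corrected calcium signal, over three deviations above library mean, with baseline fluorescence within five deviations of library mean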;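 further: RGS4 expression induced by doxycycline in cells with stable M3 receptor; B-score is computed from the integrated fluorescence ratio over baseline after carbachol; higher B-score means a larger calcium signal and so more RGS4 inhibition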
Target sequence (P49798 whole entry, looked up): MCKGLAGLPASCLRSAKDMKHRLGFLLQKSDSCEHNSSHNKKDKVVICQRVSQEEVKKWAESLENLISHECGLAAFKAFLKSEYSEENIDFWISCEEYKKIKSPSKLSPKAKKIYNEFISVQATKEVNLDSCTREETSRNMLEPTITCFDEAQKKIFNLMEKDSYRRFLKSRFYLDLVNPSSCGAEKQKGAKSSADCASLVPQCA
RGS4 act = RGS4 potentiators or activators, primary screen, cell-based, HEK293 M3R inducible RGS4, calcium flux; 310,000 tested, 0.92% active; B-score at 10 µM; carbachol calcium flux Fluo4; stronger effect = lower value; AID 463111, 2010;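 active means B-score of the integrated calcium signal more than 4 SD below the library mean, with starting fluorescence not abnormally high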;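 further: negative B-score means reduced calcium response which marks RGS4 activation or potentiation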
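Test system: HEK293 cells with stable M3R and inducible RGS4; also added: carbachol at ECmax as muscarinic agonist stimulus; schedule: dye loading 30 min 37 °C, buffer rest 30 min RT; technique: kinetic calcium fluorescence imaging with Fluo4-AM dye, 2 µM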
MrgX1 allo act = positive allosteric modulators of MrgX1, primary screen, HEK293 cells, Fluo-4 calcium flux; AID 588675, 2011; 310,000 tested, 0.63% active; B-score at 10 µM; FDSS; stronger effect = higher value; Mas-related G-protein coupled receptor member X1 (Homo sapiens), Q96LB2;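 active means plate-corrected calcium response at least 3 library SD above typical, normal starting fluorescence, not activating the receptor alone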;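 further: compound read alongside a low EC10 to EC30 dose of BAM8-22 agonist; peak minus trough fluorescence over baseline measured at the second addition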
Target sequence (Q96LB2 whole entry, looked up): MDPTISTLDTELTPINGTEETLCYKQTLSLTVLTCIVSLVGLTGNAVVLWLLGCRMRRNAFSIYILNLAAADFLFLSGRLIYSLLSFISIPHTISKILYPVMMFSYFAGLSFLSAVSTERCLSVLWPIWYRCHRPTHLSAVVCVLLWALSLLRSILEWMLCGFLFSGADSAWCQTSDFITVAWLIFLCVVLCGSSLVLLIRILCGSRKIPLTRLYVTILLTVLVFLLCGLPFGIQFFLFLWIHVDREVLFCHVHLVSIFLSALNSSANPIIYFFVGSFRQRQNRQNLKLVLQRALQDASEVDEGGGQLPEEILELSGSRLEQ
MrgX1 agonist = agonists of human MrgX1 receptor, primary screen, HEK293 cells, Fluo-4 calcium flux | Mas-related G-protein coupled receptor member X1 (Homo sapiens), Q96LB2 | Fluo-4 calcium fluorescence, agonist mode; stronger effect = higher value | B-score at 10 µM | 310,000 tested, 0.44% active | AID 588627, 2011;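 active means calcium response B-score plate-corrected fluorescence ratio at least 3 library SD, with starting fluorescence B-score inside 5 SD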
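System: HEK293 cells stably expressing human MrgX1 receptor; Dosing: test compound in the initial addition of three; Schedule: overnight plating, then 30 min 37 °C plus 30 min room-temperature dye loading; Detection: kinetic calcium dye fluorescence, Fluo-4 NW; Controls: per-plate positive and negative controls for Z′ factor.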
MrgX1 antagonist = antagonists of human MrgX1 receptor, primary screen, HEK293 cells, Fluo-4 calcium flux. Mas-related G-protein coupled receptor member X1 (Homo sapiens), Q96LB2. BAM8-22 antagonism; stronger effect = lower value. B-score at 10 µM. 310,000 tested, 1.3% active. AID 588676, 2011;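 active means calcium-response B-score plate-corrected more than 3 library SD below zero, starting fluorescence within 5 deviations, no agonist response on first addition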;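 further: peak minus trough fluorescence over baseline after final BAM8-22 challenge near maximal dose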
MrgX1 antag conf = MrgX1 receptor antagonists, duplicate retest, confirmation, HEK293 cells, Fluo-4 calcium flux; 2,300 tested, 19% active; AID 602420, 2012; remaining BAM8-22 calcium response % of control (stronger effect = lower value), % at 10 µM; shares compounds with MrgX1 antagonist; BAM8-22 calcium flux; stronger effect = lower value;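 active means remaining agonist calcium response no higher than 100% minus 3 SD of agonist-only control wells, with starting fluorescence near control levels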;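 further: agonist BAM8-22 given at a near maximal EC90 to ECmax level; peak minus minimum fluorescence divided by baseline after agonist addition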
HEK293 Ca flux = nonspecific calcium signal in parental HEK293, confirmation, counter-screen for MrgX1 antagonist project, parental HEK293 cells, Fluo-4 calcium flux | fluorescence ratio F(max-min)/F0 at 10 µM | Fluo-4 calcium fluorescence, FDSS | AID 624111, 2012 | shares compounds with MrgX1 antagonist | 4,000 tested, 2% active;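 active means duplicate-averaged calcium fluorescence ratio at least three times the standard deviation of buffer wells, a nonspecific response in parental cells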
HEK293 Ca counter = calcium response in parental HEK293 cells, primary screen, counter-screen for MrgX1 allosteric activator project, cell-based, Fluo-4 calcium flux, duplicate. shares compounds with MrgX1 antagonist. Fluo-4 fluorescence ratio; stronger effect = higher value. fluorescence ratio F(max-min)/F0 at 10 µM. 4,000 tested, 0.4% active. AID 624114, 2012;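 active means calcium fluorescence ratio, averaged over duplicates, at least 3 SD of the buffer-well ratio, meaning a nonspecific response in receptor-free cells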;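 further: untransfected parental HEK293 lacking MrgX1 used as counterscreen for MrgX1 allosteric activators; fluorescence change taken during the second addition on a kinetic imager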
HEK293 Ca cntr2 = calcium response in parental HEK293 cells, primary screen, counter-screen for MrgX1 agonist project, cell-based, Fluo-4 calcium flux, duplicate, agonist mode; shares compounds with MrgX1 antagonist; fluorescence ratio F(max-min)/F0 at 10 µM; AID 624115, 2012; Fluo-4 calcium fluorescence (FDSS); stronger effect = higher value; 4,000 tested, 8.7% active;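 active means calcium fluorescence ratio at least three times the spread of buffer wells, meaning a non-specific response in parental cells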
A number is an active result.

COc1ccc(N2CC(O)=C(c3nc(-c4ccc(F)cc4)cs3)C2=N)cc1OC was read as RGS4 block inactive, RGS4 act inactive, MrgX1 allo act inactive, MrgX1 agonist inactive, MrgX1 antagonist -6.75, MrgX1 antag conf inactive, HEK293 Ca flux inactive, HEK293 Ca counter inactive and HEK293 Ca cntr2 inactive.
Cc1cc(N2CCOCC2)n2ncc(-c3ccccc3)c2n1 was read as RGS4 block inactive, RGS4 act inactive, MrgX1 allo act inactive, MrgX1 agonist inactive and MrgX1 antagonist inactive.
Screening Cc1cccc(C)c1NC(=O)C1NC(=O)CC1c1ccccc1 (configuration not stated) returned RGS4 block inactive, RGS4 act inactive, MrgX1 allo act inactive, MrgX1 agonist inactive, MrgX1 antagonist -9.5, MrgX1 antag conf inactive, HEK293 Ca flux inactive, HEK293 Ca counter inactive and HEK293 Ca cntr2 inactive.
For O=C(O)CCC(=O)NCC1OCCc2ccccc21 (configuration not stated) the results were RGS4 block inactive, RGS4 act inactive, MrgX1 allo act inactive, MrgX1 agonist inactive, MrgX1 antagonist -8.6, MrgX1 antag conf inactive, HEK293 Ca flux inactive, HEK293 Ca counter inactive and HEK293 Ca cntr2 inactive.
For O=C(Nc1ccc(S(=O)(=O)N2CCc3ccccc32)cc1)c1ccco1 the results were RGS4 block inactive, RGS4 act inactive, MrgX1 allo act inactive, MrgX1 agonist inactive, MrgX1 antagonist -4.8, MrgX1 antag conf inactive, HEK293 Ca flux inactive, HEK293 Ca counter inactive and HEK293 Ca cntr2 inactive.
O=C(O)c1ccc(CNCc2ccc(Cl)cc2Cl)cc1 was read as RGS4 block inactive, RGS4 act inactive, MrgX1 allo act inactive, MrgX1 agonist inactive, MrgX1 antagonist -5, MrgX1 antag conf inactive, HEK293 Ca flux inactive, HEK293 Ca counter inactive and HEK293 Ca cntr2 inactive.
For O=C(CNC(=O)c1ccccc1)NCC(=O)OCC(=O)c1ccc(F)cc1 the results were RGS4 block inactive, RGS4 act inactive, MrgX1 allo act inactive, MrgX1 agonist inactive, MrgX1 antagonist -4.8, MrgX1 antag conf inactive, HEK293 Ca flux inactive, HEK293 Ca counter inactive and HEK293 Ca cntr2 inactive.
`COc1ccc(C(=O)N2CCCC(CCC(=O)NCc3ccccc3F)C2)c(OC)n1` (configuration not stated) gave RGS4 block inactive, RGS4 act inactive, MrgX1 allo act inactive, MrgX1 agonist inactive and MrgX1 antagonist inactive.
Screening COc1ccccc1/C=N/NC(=O)NC12CC3CC(CC(C3)C1)C2 returned RGS4 block inactive, RGS4 act inactive, MrgX1 allo act inactive, MrgX1 agonist inactive and MrgX1 antagonist inactive.
Screening N#Cc1ccccc1S(=O)(=O)N1CCN(CC(=O)NC(=O)NC2CCCCC2)CC1 returned RGS4 block inactive, RGS4 act inactive, MrgX1 allo act inactive, MrgX1 agonist inactive, MrgX1 antagonist -6.3, MrgX1 antag conf inactive, HEK293 Ca flux inactive, HEK293 Ca counter inactive and HEK293 Ca cntr2 inactive.
`Cc1cccc(N(C)c2cc(C)nc3ncnn23)c1` gave RGS4 block inactive, RGS4 act inactive, MrgX1 allo act inactive, MrgX1 agonist inactive and MrgX1 antagonist inactive.
Screening COc1ccc(C)cc1NC(=O)c1nnn(Cc2cc(C)ccc2C)c1N returned RGS4 block inactive, RGS4 act inactive, MrgX1 allo act inactive, MrgX1 agonist inactive, MrgX1 antagonist -5.2, MrgX1 antag conf inactive, HEK293 Ca flux inactive, HEK293 Ca counter inactive and HEK293 Ca cntr2 inactive.
`OCCN(CCO)c1ccc2ccccc2c1` gave RGS4 block inactive, RGS4 act inactive, MrgX1 allo act inactive, MrgX1 agonist inactive and MrgX1 antagonist inactive.
CCCn1c(=O)c(C(=O)Nc2ccccc2)c(O)c2ccccc21 was read as RGS4 block inactive, RGS4 act inactive, MrgX1 allo act inactive, MrgX1 agonist inactive and MrgX1 antagonist inactive.
For COc1ccc(C(=O)Nc2nc(-c3cccs3)cs2)cc1 the results were RGS4 block inactive, RGS4 act inactive, MrgX1 allo act inactive, MrgX1 agonist inactive, MrgX1 antagonist -7.6, MrgX1 antag conf inactive, HEK293 Ca flux inactive, HEK293 Ca counter inactive and HEK293 Ca cntr2 inactive.
For Cc1nc(SCC(=O)Nc2ccc3c(c2)OCCO3)c2oc3ccccc3c2n1 the results were RGS4 block inactive, RGS4 act inactive, MrgX1 allo act inactive, MrgX1 agonist inactive, MrgX1 antagonist -7.5, MrgX1 antag conf inactive, HEK293 Ca flux inactive, HEK293 Ca counter inactive and HEK293 Ca cntr2 inactive.
Screening CCc1nc2ccccc2n1CCc1ccccc1 returned RGS4 block inactive, RGS4 act inactive, MrgX1 allo act inactive, MrgX1 agonist inactive and MrgX1 antagonist inactive.
`Cc1ccoc1C(=O)Nc1cccc2ccccc12` gave RGS4 block inactive, RGS4 act inactive, MrgX1 allo act inactive, MrgX1 agonist inactive and MrgX1 antagonist inactive.
Screening CC(C)C(c1nnnn1C1CCCC1)N1CCCc2ccccc21 (configuration not stated) returned RGS4 block inactive, RGS4 act inactive, MrgX1 allo act inactive, MrgX1 agonist inactive, MrgX1 antagonist -6.1, MrgX1 antag conf inactive, HEK293 Ca flux inactive, HEK293 Ca counter inactive and HEK293 Ca cntr2 inactive.
`O=C(COC(=O)c1ccc(Cl)nc1)NCCC1=CCCCC1` gave RGS4 block inactive, RGS4 act inactive, MrgX1 allo act inactive, MrgX1 agonist inactive and MrgX1 antagonist inactive.
COc1cccc(C2C(C(=O)c3cc4cccc(OC)c4o3)=C(O)C(=O)N2c2cc(C)on2)c1OC (configuration not stated) was read as RGS4 block inactive, RGS4 act inactive, MrgX1 allo act inactive, MrgX1 agonist inactive and MrgX1 antagonist inactive.
COCCN1C(=O)N[C@@H](c2cccc(C(F)(F)F)c2)[C@H](C(=O)OC)[C@H]1C was read as RGS4 block inactive, RGS4 act inactive, MrgX1 allo act inactive, MrgX1 agonist inactive and MrgX1 antagonist inactive.
Screening FC(F)Oc1ccc(NC(=S)NCCc2ccccn2)cc1 returned RGS4 block inactive, RGS4 act inactive, MrgX1 allo act inactive, MrgX1 agonist inactive and MrgX1 antagonist inactive.
